pIC50: −log10 of the molar value. Where a SMILES comes first, the peptide text is derived from it. [ ]: non-standard residue; d: D form. The star is where a group is joined. X2 = COC1=CC(=O)N(C(=O)[C@@H](O*)C(C)C)[C@H]1Cc1ccccc1; Dolaproine = CO[C@@H]([C@@H]1CCCN1)[C@@H](C)C(=O)O; NMe2Val = CC(C)[C@@H](C(=O)*)N(C)C; X1 = c1ccc(CC(N*)c2nccs2)cc1; NMeV = CN[C@H](C(=O)O)C(C)C
Tests used:
[1] = test system: MCF7; assay: Selectivity was evaluated [Selectivity = IC50 / IC50 of Dolastatin] against MCF-7 cell line; type: functional, Homo sapiens
In short: (§1)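 For MCF7 cells, cultured in supplemented RPMI 1640 (10% fetal calf serum, 10 mM HEPES, pH 7.4), exposure ran 168 h to nine serial dilutions in triplicate. Viability was read by microculture tetrazolium assay. IC50 is the concentration halving optical density relative to untreated controls; ratio is compound IC50 over parent dolastatin IC50.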

[2] = test system: L1210; assay: Selectivity was evaluated [Selectivity = IC50 / IC50 of Dolastatin] against L1210 cell line; type: functional, Mus musculus
In short: (§2)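 L1210 murine leukemia cells in RPMI 1640 with 10% fetal calf serum, 2 mM glutamine, antibiotics and 10 mM HEPES (pH 7.4). Treatment lasted 48 h at nine serial dilutions in triplicate, with a microculture tetrazolium read-out. IC50 gives 50% optical density reduction versus untreated cells; ratio is compound IC50 divided by parent dolastatin IC50.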

[3] = test system: L1210; assay: Inhibitory activity against growth of L1210 cell line; type: functional, cell-based; conditions: Mus musculus; in short: as §2
[4] = molecular target: Tubulin (Bos taurus, UniProt Q6B856+Q862L2+Q862F3); assay: In vitro inhibition of tubulin polymerization measured as turbidity formed by centrifugation; type: protein assay
In short: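 Microtubule protein purified from bovine brain by assembly (37 °C)/disassembly (0 °C) cycles in MES buffer (pH 6.6) with glycerol and GTP; used at 2 mg/mL with 1 mM GTP. Compounds added in DMSO; assembly started by temperature jump from 4 to 37 °C and followed by turbidity at 350 nm. IC50 taken as concentration giving 50% inhibition of assembly rate.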

[5] = test system: MCF7; assay: Inhibitory activity against growth of MCF-7 cell line; type: functional, cell-based; conditions: Homo sapiens; in short: as §1
[6] = test system: HT-29; assay: Inhibitory activity against growth of HT-29 cell line; type: functional, cell-based; conditions: Homo sapiens
In short: (§3)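 HT-29 cells grown in RPMI 1640 with 10% fetal calf serum, 2 mM glutamine, antibiotics and 10 mM HEPES (pH 7.4). Exposed for 96 h to nine serial dilutions in triplicate; growth read by microculture tetrazolium assay. IC50 is the concentration lowering optical density 50% versus untreated controls; ratio is compound IC50 over parent dolastatin IC50.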

[7] = test system: HT-29; assay: Selectivity was evaluated [Selectivity = IC50 / IC50 of Dolastatin] against HT-29 cell line; type: functional, Homo sapiens; in short: as §3

Row | pIC50 [3] | IC50 [4] [nM] | pIC50 [5] | pIC50 [6] | SMILES | Selectivity [1] | Selectivity [2] | Selectivity [7]
1 | 8.80 | 3600 | 9.72 | 6.40 | CC[C@H](C)[C@@H]([C@@H](CC(=O)N1CCC[C@H]1C(=O)O[C@H](C(=O)N1C(=O)C=C(OC)[C@@H]1Cc1ccccc1)C(C)C)OC)N(C)C(=O)[C@@H](NC(=O)[C@H](C(C)C)N(C)C)C(C)C | 5 | 12 | 1365
2 | 8.57 | 13000 | 8.61 | 7.94 | CO[C@H]([C@@H](C)C(=O)NC(Cc1ccccc1)c1nccs1)[C@@H]1CCCN1C(=O)[C@@H]1CCCN1C(=O)[C@H](C(C)C)N(C)C(=O)[C@@H](NC(=O)[C@H](C(C)C)N(C)C)C(C)C (some centres undefined) (NMe2Val-V[NMeV]P[Dolaproine]-X1) | 83 | 90 | 190
3 | 9.14 | 1800 | 9.08 | 8.69 | CC[C@]1(O)C[C@H]2CN(CCc3c([nH]c4ccccc34)[C@@](C(=O)OC)(c3cc4c(cc3OC)N(C=O)[C@H]3[C@@](O)(C(=O)OC)[C@H](OC(C)=O)[C@]5(CC)C=CCN6CC[C@]43[C@@H]65)C2)C1 [VINCRISTINE] | – | – | –

Row | SMILES | pIC50 [3] | IC50 [4] [nM] | pIC50 [5] | pIC50 [6] | Selectivity [1] | Selectivity [2] | Selectivity [7]
4 | COC1=CC(=O)N(C(=O)[C@@H](OC(=O)[C@@H]2CCCN2C(=O)[C@@H]2CCCN2C(=O)[C@H](C(C)C)N(C)C(=O)[C@@H](NC(=O)[C@H](C(C)C)N(C)C)C(C)C)C(C)C)[C@H]1Cc1ccccc1 [DOLASTATIN 15] (NMe2Val-V[NMeV]PP-X2) | 9.89 | 17000 | 10.40 | 9.54 | – | – | –
5 | CC[C@H](C)[C@@H]([C@@H](CC(=O)N1CCC[C@H]1[C@H](OC)[C@@H](C)C(=O)N[C@@H](Cc1ccccc1)c1nccs1)OC)N(C)C(=O)[C@@H](NC(=O)[C@H](C(C)C)N(C)C)C(C)C [DOLASTATIN-10] | – | 2200 | 10.52 | – | – | – | –

Reference: ChEMBL document CHEMBL1131603, “Synthesis and biological activity of chimeric structures derived from the cytotoxic natural compounds dolastatin 10 and dolastatin 15” (J Med Chem, 1998)
